Measurements as given in article PMC11618456 (Nature Communications, 2024).

How the values were obtained:
[1] = Cytotoxicity MTT assay; format: cell-based; details: human, A549 cells, CC50, half-cytotoxic concentration, 72 h, MTT; mean ± SD (n ≥ 3)
[2] = Metabolic stability in human liver microsomes; format: in vitro ADME; details: for Stability in HLM (% remaining) 30 min / Stability in HLM (% remaining) 60 min: 1 mg/mL HLM, 1 mM NADPH, 20 µM compound, mean ± SD
Summary of the method: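 Incubations in 1× PBS held 1 mg/mL HLM, 1 mM NADPH and 20 µM test compound at 37 °C for up to 60 min. Remaining compound was quantified by UPLC-QTOFMS, n = 3 per time point.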

[3] = in vitro; details: Fech-mut (BALB/c background), mouse, serum from Fech-mut mice treated with K31, oral, 100 mg/kg
[4] = test system: WT mice; test: Sub-chronic study; format: in vivo, mouse; details: 100 mg/kg po, 23 days
Summary of the method: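 Male wild-type mice aged 8 weeks got vehicle or test compound 100 mg/kg orally for 23 days (n = 4 per group), weighed daily before dosing. On day 24, blood, liver, kidney and spleen were collected for organ/body weight ratios. Serum ALT, AST and ALP were measured by enzymatic kits, and liver histology was assessed.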

[5] = Pharmacokinetics in WT mice after oral treatment; format: in vivo, mouse; details: 100 mg/kg po, Fig. 1d
[6] = target: T1, ABCG2 (Mus musculus, UniProt Q7TMS5); test: PPIX efflux from RBCs of Fech-mut mice; format: cell-based; details: 10 µM, up to 3 h
T1 sequence (Q7TMS5 1-657): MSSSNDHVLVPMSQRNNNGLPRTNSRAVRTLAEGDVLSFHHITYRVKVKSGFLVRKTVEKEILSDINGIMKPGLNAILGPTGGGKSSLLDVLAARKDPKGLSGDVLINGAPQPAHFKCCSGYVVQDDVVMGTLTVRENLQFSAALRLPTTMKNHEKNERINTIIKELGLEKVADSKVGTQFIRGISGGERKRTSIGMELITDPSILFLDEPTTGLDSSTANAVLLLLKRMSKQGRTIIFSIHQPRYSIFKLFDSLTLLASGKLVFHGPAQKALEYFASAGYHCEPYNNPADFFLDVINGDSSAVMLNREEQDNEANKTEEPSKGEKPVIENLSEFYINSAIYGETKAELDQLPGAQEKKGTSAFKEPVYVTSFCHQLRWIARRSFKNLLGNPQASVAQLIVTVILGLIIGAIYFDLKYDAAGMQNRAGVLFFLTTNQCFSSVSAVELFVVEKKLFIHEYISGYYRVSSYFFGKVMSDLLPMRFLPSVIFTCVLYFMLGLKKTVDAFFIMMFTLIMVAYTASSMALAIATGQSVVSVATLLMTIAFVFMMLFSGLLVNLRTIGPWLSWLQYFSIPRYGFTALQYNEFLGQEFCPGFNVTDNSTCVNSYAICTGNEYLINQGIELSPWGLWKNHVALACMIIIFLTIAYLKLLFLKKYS
Summary of the method: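 Fech-mut mouse RBCs were cultured in phenol-red-free RPMI 1640 at 2 × 10^8 cells/well, 37 °C, gently shaken and light-protected, with or without 10 µM test compound for 1 or 3 h. Medium PPIX was read by fluorescence (ex 405 nm, em 630 nm) and expressed as % of RBC PPIX at time 0. n = 3 mice, duplicate incubations, mean ± SEM.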

[7] = test system: Fech-mut mice; test: Safety after short-term treatment; format: in vivo, mouse; details: 100 mg/kg po, 5 days
[8] = test system: Fech-mut mice; test: EPP-associated phototoxicity in Fech-mut mice after light exposure; format: in vivo, mouse
[9] = test system: A549 cells; test: Cytotoxicity MTT assay; format: cell-based; details: Table 1
[10] = test system: PPIX in serum of Fech-mut mice; test: PPIX distribution in serum of Fech-mut mice; format: in vivo, mouse; details: 100 mg/kg po
[11] = test system: ABCB1; test: Effect on ABCB1; format: in vivo, mouse; details: WT mice, 100 mg/kg po pretreatment, paclitaxel as substrate

COc1ccc2c3c([nH]c2c1)[C@H](CC(C)C)N1C(=O)[C@H](CC(=O)NC(C)(C)C)NC(=O)[C@@H]1C3 [K3]
CC50 at 72 h [1]: 58.9 ± 5.3 µM | Stability in HLM (% remaining) 30 min [2]: 74 ± 25 % remaining | Stability in HLM (% remaining) 60 min [2]: 60 ± 3 % remaining

COc1ccc2c3c([nH]c2c1)[C@H](CC(C)C)N1C(=O)[C@H](CC(=O)NC2CCCCC2)NC(=O)[C@@H]1C3 [K23]
CC50 at 72 h [1]: 46.6 ± 0.9 µM | Stability in HLM (% remaining) 30 min [2]: 45 ± 2 % remaining | Stability in HLM (% remaining) 60 min [2]: 26 ± 2 % remaining

COc1ccc2c3c([nH]c2c1)[C@H](CC(C)C)N1C(=O)[C@H](CC(=O)N2CCCCC2)NC(=O)[C@@H]1C3 [K25]
CC50 at 72 h [1]: 26.5 ± 2.5 µM

COc1ccc2c3c([nH]c2c1)[C@H](CC(C)C)N1C(=O)[C@H](CC(=O)NC(C)C)NC(=O)[C@@H]1C3 [K31]
fraction unbound at 16 h [3]: 0.0585 | biomarkers of liver toxicity (ALT, AST, ALP) (in words) [4]: did not alter | growth (body weight gain) (in words) [4]: did not alter | ratios of organ (liver, kidney, and spleen) to body weight (in words) [4]: did not alter | pharmacokinetic profile after oral treatment (in words) [5]: outstanding pharmacokinetic profiles | PPIX release from the RBCs of Fech-mut mice (in words) [6]: markedly decreased | PPIX levels in the liver (in words) [7]: did not alter | liver damage, alanine aminotransaminase (in words) [7]: did not potentiate liver damage | mean corpuscular hemoglobin in blood (in words) [7]: no significant impact | total hemoglobin in blood (in words) [7]: no significant impact | morphological changes in the liver and kidney ([7]; H&E): did not cause morphological changes | withdrawal test: phototoxicity after K31 withdrawal ([8]; 100 mg/kg po days 1-4, then withdrawn, light continued days 5-8): recurrence of light-triggered phototoxicity was observed in the skin of Fech-mut mice from the second day of K31 withdrawal | oxidative stress and inflammation in the skin ([8]; 100 mg/kg po, light exposure, once daily for 5 days): attenuated oxidative stress and inflammation | light-triggered phototoxicity (gross appearance of the skin) ([8]; 30 and 100 mg/kg po, once daily for 5 days, both sexes): significantly decreased | histological changes of skin (missing epidermis, damaged subepidermal collagen) ([8]; po pretreatment, light exposure, H&E, Sirius Red): prevented | cytotoxicity compared with other Ko143 analogs [9]: less cytotoxic when compared to other Ko143 analogs | CC50 at 72 h [1]: > 100 µM | PPIX in serum (in words) [10]: significant decrease | Stability in HLM (% remaining) 30 min [2]: 65 ± 3 % remaining | Stability in HLM (% remaining) 60 min [2]: 49 ± 9 % remaining | metabolic stability (in words) ([2]; incubation with human liver microsomes, Fig. 1c): significantly improved | inhibitory effect on ABCB1 [11]: no inhibitory effect

COc1ccc2c3c([nH]c2c1)[C@H](CC(C)C)N1C(=O)[C@H](CC(=O)NCc2ccccc2)NC(=O)[C@@H]1C3 [K33]
CC50 at 72 h [1]: 31.1 ± 3.7 µM | Stability in HLM (% remaining) 30 min [2]: 37 ± 3 % remaining | Stability in HLM (% remaining) 60 min [2]: 18 ± 1 % remaining
